rRNA inh HTS = inhibits bacterial ribosomal RNA function over humanized ribosomes; E. coli WT GFP vs humanized-ribosome RFP mutants, fluorescence, 24 h; stronger effect = lower value; DMSO median 0, no signal -100; GFP signal change (wild-type ribosome), % (test concentration not listed); actives 1.6% (n = 350,000); AID 720706;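 active means significant combined selectivity score with lowered wild-type GFP, culture density cut under 30%, mutant RFP and density less affected; inactive means any of these conditions unmet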
RAD54 inh = RAD54 (human) branch migration inhibition; actives 0.14% (n = 360,000); AID 602329; inhibition, % at 10.4 µM; RAD54 Holliday junction branch migration, FAM/BHQ fluorescence; Q92698;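 active means mean normalized replicate activity at least 40 and at least half of replicates scoring 40 or more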;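 further: 0% = median of neutral control wells and 100% = median of positive control wells; inhibitors cause a drop in the FAM fluorescence signal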
Target sequence (Q92698 whole entry, looked up): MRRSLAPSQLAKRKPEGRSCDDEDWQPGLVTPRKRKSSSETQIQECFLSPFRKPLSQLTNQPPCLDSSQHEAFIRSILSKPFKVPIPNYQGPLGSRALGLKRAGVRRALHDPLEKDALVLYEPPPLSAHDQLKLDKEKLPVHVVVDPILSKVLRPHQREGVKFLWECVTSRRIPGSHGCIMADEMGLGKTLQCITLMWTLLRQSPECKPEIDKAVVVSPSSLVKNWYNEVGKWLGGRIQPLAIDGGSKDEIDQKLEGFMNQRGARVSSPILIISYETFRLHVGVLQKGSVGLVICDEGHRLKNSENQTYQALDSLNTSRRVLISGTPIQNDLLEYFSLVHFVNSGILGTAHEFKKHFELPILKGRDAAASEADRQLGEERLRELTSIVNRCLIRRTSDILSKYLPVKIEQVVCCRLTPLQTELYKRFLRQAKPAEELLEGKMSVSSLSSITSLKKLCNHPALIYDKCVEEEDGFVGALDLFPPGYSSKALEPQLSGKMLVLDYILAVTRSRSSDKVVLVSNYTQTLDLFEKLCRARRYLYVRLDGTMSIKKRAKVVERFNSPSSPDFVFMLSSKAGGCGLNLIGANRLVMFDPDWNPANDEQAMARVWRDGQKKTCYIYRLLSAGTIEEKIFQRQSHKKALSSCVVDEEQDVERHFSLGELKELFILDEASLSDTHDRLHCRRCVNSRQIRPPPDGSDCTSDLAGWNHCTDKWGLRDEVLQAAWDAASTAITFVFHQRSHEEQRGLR
RAD52 anneal inh = blocks human RAD52 DNA annealing | P43351 | recombinant RAD52 DNA annealing, FRET fluorescence | inhibition, % at 18.7 µM | actives 0.46% (n = 360,000);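 active means every replicate showing at least 50% inhibition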
PglD DTNB = inhibitors of Campylobacter jejuni PglD acetyltransferase; actives 0.098% (n = 360,000); purified PglD enzyme, DTNB colorimetric CoA detection; AID 602405; inhibition, % at 12.5 µM; in the data active means inhibition above about 16%, passing the limit was not always enough
E-sel inducer = induces E-selectin expression in human endothelial cells | actives 0.37% (n = 260,000) | activation, % at 7.58 µM | HUVEC E-selectin immunofluorescence imaging; normalized: neutral wells 0, TNF-alpha wells 100;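 active means mean E-selectin-positive cell signal at least 10% of the positive control, reached in at least 60% of replicates, without over 20% cell loss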
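material = human umbilical vein endothelial cells (HUVEC), E-selectin induction | quantity = 3,000 cells/well | medium = EGM-2 growth medium on 0.1% gelatin-coated wells | technique = immunofluorescence imaging | read-out basis = % PE-positive cells | control set = TNF-alpha positive control, DMSO neutral control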
XiGFP reactiv = reactivates the inactive X chromosome in mouse fibroblasts. XiGFP mouse fibroblasts, % GFP-positive cells imaging, 3 d; cells co-treated with 5-aza-dC sensitizer; scaled so ellipticine positive control = 100%. activation, % at 7.58 µM. actives 0.055% (n = 360,000);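 active means mean normalized replicate activation at least 10% and every replicate at or above 10%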;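 further: 0% = median of on-plate neutral control wells and 100% = ellipticine 6 µM median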
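Material: SV40-immortalized XiGFP fibroblast cells, line 68-5-11 | Buffer or medium: DMEM containing 5-aza-dC | Dosing: One concentration, pinned | Times: 3 d treatment, 15 min room-temperature fixation | Controls: Ellipticine 6 µM positive control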
An asterisk follows results filed as active; · = not tested or not shown. Most compounds without a hit are left out; they make up all but 2% or so of the library.

SMILES	rRNA inh HTS	RAD54 inh	RAD52 anneal inh	PglD DTNB	E-sel inducer	XiGFP reactiv
S=C(NCc1ccco1)N/N=C/c1ccc(Cl)cc1	-39*	·	-9	·	-2	0
COCC#Cc1ccc([C@@H]2[C@H]3CN(C(=O)Nc4cc(F)ccc4F)CC(=O)N3[C@H]2CO)cc1	-3	·	·	·	·	0
Cc1ccc(CNC(=O)C2CCN(S(=O)(=O)c3ccc4c(c3)CC(C)N4C(=O)C3CC3)CC2)cc1 (stereo unspecified)	-28*	6	-6	3	·	0
CS(=O)(=O)n1nc(-c2cccnc2)nc1NCc1ccccc1	5	·	-7	·	1	0
CO[C@@H]1CN(C)C(=O)c2ccc(NC(=O)c3ccccc3)cc2OC[C@@H](C)NC[C@H]1C	0	-6	2	2	0	0
Cc1cc(=O)oc2c3c(cc(OCC(=O)N[C@@H](C)C(=O)O)c12)OC(C)(C)CC3	2	-5	2	-1	0	0
CCN(C(=O)COC(=O)/C=C/c1ccco1)C1CCCCC1	-5	1	-14	5	111*	0
Cn1c(N)c(C(=O)COC(=O)Cc2ccc(Cl)c(Cl)c2)c(=O)n(C)c1=O	-35*	-1	-19	-4	·	1
Cc1[nH]n(-c2ccccc2)c(=O)c1N=Nc1cccc(C(=O)O)c1	-27*	3	-2	-9	·	0
CCc1nn2cc(C(=O)c3cc(Cl)ccc3O)cnc2c1-c1ccc(F)cc1	-18*	·	-5	·	0	0
C[C@@H]1CN([C@H](C)CO)C(=O)c2cccc(NS(C)(=O)=O)c2O[C@@H]1CN(C)Cc1ccc(Oc2ccccc2)cc1	-1	-3	0	-1	41*	0
COC(=O)c1ccc(-n2c(C)ccc2-c2ccccc2)cc1	-22*	4	-14	5	·	·
CNC(C)C#Cc1ccc2oc3cc(C)c(C)cc3c(=O)c2c1 (stereo unspecified)	-11	-4	-30	4	0	2
C/C=C/c1ccc([C@H]2[C@@H](CO)N3CCCCN(S(=O)(=O)c4ccc(OC)cc4)C[C@H]23)cc1	-56	-5	60*	0	2	0
ONC(=Nc1ccccc1Cl)c1c(F)cccc1F	-37*	·	-11	·	·	0
CCCOC(=O)C[N+](C)(C)CCOC1CC2CCC1(C)C2(C)C (stereo unspecified)	-47*	·	4	·	-1	0
C[C@@H]1CCCCO[C@@H](CN(C)Cc2ccccc2)[C@H](C)CN([C@H](C)CO)C(=O)c2cc(NS(=O)(=O)c3ccc(Cl)cc3)ccc2O1	-4	2	61*	1	·	0
NC(=O)c1cc(C(N)=O)nc(Cl)n1	12	·	-1	·	0	0
O=C(CSc1ccc2ccccc2c1)Nc1ccncc1	-50	-7	-11	-4	·	·
COC(=O)[C@]12C[C@H](CC(=O)NCCCN3CCCC3=O)C(=O)N(Cc3ccc4c(c3)OCO4)C1=C[C@H](C(C)(C)C)O[C@@H]2C	-1	·	-5	·	0	0
Cc1noc(C)c1S(=O)(=O)Nc1ccc2c(c1)C(=O)N([C@@H](C)CO)C[C@@H](C)[C@@H](CN(C)C(=O)Nc1cccc3ccccc13)O2	0	-3	3	0	-1	0
CCCCNC(=O)c1onc(CSc2cc(C)ccc2C)c1C(=O)O	-40*	-8	0	-1	0	0
Cc1ccc(S(=O)(=O)Nc2ccc3c(c2)CC(=O)N([C@H](C)CO)C[C@H](C)[C@@H](CN(C)Cc2ccc4c(c2)OCO4)O3)cc1	-2	-8	45	-2	0	0
COc1ccc(N2CCc3c(C)nc4c(OC)cc(OC)cc4c32)c(OC)c1	·	44	·	-4	·	·
CCCNC(=O)N(C)C[C@H]1Oc2cc(C#CC3CC3)ccc2S(=O)(=O)N([C@H](C)CO)C[C@@H]1C	-3	1	12	-1	0	2
SMILES	rRNA inh HTS	RAD54 inh	RAD52 anneal inh	PglD DTNB	E-sel inducer	XiGFP reactiv
C/C=C/c1ccc2c(c1)O[C@@H](CN(C)C(C)=O)[C@H](C)CN([C@@H](C)CO)S2(=O)=O	0	1	-1	-4	1	0
CCn1ncc(Br)c1C(=O)Nc1cccc(F)c1	-2	·	-13	·	6	0
CO[C@H]1CN(C)C(=O)c2cc(NC(=O)C3CC3)ccc2OC[C@@H](C)N(C(=O)CN2CCOCC2)C[C@@H]1C	4	5	5	0	0	0
Cc1cccc(NC(=O)Nc2ccc(S(N)(=O)=O)cc2)c1	-3	-10	-8	-3	·	0
CNC(=S)N(CCc1cccc(C)c1)Cc1cc2cc(OC)c(OC)cc2[nH]c1=O	-14	·	-15	·	-1	0
C[C@@H]1CN([C@@H](C)CO)S(=O)(=O)c2ccc(C#Cc3cccnc3)cc2O[C@H]1CN(C)C(=O)C1CC1	0	-3	7	1	0	0
O=C(NC1CCN(Cc2ccccc2)CC1)c1ccc2c(c1)[nH]c(=O)n2Cc1ccc(F)cc1	-32*	·	-104	·	·	0
COc1cccc(OC)c1C(=O)NC(=S)Nc1ccc2oc(-c3ccncc3)nc2c1	-14*	-10	-4	8	1	0
CC(=O)N(C)C[C@@H]1Oc2cc(C#Cc3ccccn3)ccc2S(=O)(=O)N([C@H](C)CO)C[C@@H]1C	2	5	-19	0	70*	0
O=C(NCc1ccncc1)[C@@H]1N[C@@H]2c3ccc(/C=C/c4ccccc4)c(=O)n3C[C@@H]2[C@H]1CO	1	-10	-14	2	0	0
CCc1cc(C(=O)c2ccc(OC)cc2)c(NC(=O)CCC(=O)O)s1	-42*	-4	-12	-4	0	0
C[C@@H]1CN([C@H](C)CO)C(=O)c2cccc(NC(=O)c3ccc(-c4nccs4)cc3)c2O[C@@H]1CN(C)Cc1ccc(Cl)c(Cl)c1	-5	-2	4	-4	-2	-1
CN(C)c1ccc(/C=C/c2ccc3ccccc3[n+]2C)cc1	·	81*	·	-2	·	0
Cc1cc(OCCCC(=O)Nc2cccc(-n3cnnn3)c2)ccc1Cl	-34*	5	-10	-1	·	0
Cc1ccccc1CN1CCc2c(OCC(=O)N3CCCc4ccccc43)cccc2C1=O	·	·	·	·	·	0
COc1ccc(NC(=O)CSc2ccccn2)c([N+](=O)[O-])c1	-26*	-12	-17	-1	0	0
COc1cccc(S(=O)(=O)Nc2ccc3c(c2)OC[C@@H](C)NC[C@@H](C)[C@H](OC)CN(C)C3=O)c1	4	1	-17	-1	0	0
